# Compound activity (PubChem)
# Only some compounds are listed: those with a hit (about 4.5% of all), similar ones and a draw of the others.
# STAT1 act = STAT1 signaling activation | activation (% of control), % at 5.5 µM | NIH 3T3 STAT1-luciferase reporter, IFN-gamma, luminescence; 100% = IFN-gamma alone, no compound | AID 932 | 200,000 tested, 2.6% active;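 active = activation above the screen-wide mean activation plus 3 SD, cut at about 130% in these data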;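 also: raw ratio to IFN-gamma control signal so 100% means no change and 0% no light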
# PERK inh = human PERK inhibition, primary cell-based screen; CHO PERK-DD fusion, SEAP luminescence translation reporter; Q9NZJ5; 220,000 tested, 0.17% active; AID 1416; inhibition, % at 5.6 µM;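 active = inhibition above the mean inhibition of all tested compounds plus 3 SD, set separately per screening campaign, cut at about 2.9% in these data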;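 also: PERK kinase domain activated by AP20187 dimerizer at 100 nM; 0% = DMSO with dimerizer and 100% = rapamycin at 8.4 µM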
# NF-kB expr up = raises NF-kB expression in human neuronal cells. NF-kB reporter expression; stronger effect = higher value. fold change at 12.5 µM. 190,000 tested, 1.6% active. AID 1239; in the data active = fold change above about 3.3
# APP 5'UTR act = APP 5'UTR luciferase reporter activation; SH-SY5Y APP 5'UTR luciferase reporter, luminescence; zero percent = DMSO vehicle wells; activation, % at 2 µM; 190,000 tested, 1% active; AID 1276;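 active = activation above a set limit, based on mean plus 3 SD of controls, cut at about 140% in these data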
# AHR activator = activates the human aryl hydrocarbon receptor; P35869; AHR-responsive luciferase reporter cells, luminescence; activation, % at 5 µM; 320,000 tested, 2.5% active; AID 2796; in the data active = activation above about 47%;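 also: 0% = vehicle wells and 100% = reference agonist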
# Target sequence (P35869 whole entry, looked up): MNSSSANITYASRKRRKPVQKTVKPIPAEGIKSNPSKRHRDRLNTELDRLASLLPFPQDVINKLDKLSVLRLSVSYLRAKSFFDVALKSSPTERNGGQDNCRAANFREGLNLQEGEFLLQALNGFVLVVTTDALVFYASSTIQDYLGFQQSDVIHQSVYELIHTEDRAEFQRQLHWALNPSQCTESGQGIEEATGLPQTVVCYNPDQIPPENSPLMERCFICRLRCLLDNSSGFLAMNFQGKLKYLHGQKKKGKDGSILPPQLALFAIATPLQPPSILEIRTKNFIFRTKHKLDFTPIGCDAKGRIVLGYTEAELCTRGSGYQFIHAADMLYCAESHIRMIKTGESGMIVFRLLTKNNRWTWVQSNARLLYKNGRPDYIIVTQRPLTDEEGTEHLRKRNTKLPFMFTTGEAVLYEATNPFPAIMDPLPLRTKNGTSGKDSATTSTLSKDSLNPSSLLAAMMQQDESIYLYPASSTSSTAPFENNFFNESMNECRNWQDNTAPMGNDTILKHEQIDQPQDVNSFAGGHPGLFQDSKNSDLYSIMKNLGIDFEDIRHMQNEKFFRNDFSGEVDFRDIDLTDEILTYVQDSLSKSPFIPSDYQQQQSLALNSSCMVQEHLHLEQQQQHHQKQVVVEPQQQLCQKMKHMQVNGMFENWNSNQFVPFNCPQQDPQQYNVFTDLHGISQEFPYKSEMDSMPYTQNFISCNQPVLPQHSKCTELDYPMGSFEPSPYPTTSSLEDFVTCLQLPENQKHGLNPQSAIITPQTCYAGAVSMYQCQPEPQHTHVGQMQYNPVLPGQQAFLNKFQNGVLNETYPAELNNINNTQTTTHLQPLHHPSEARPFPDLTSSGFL
# MDM2 E3 inh = Mdm2 E3 ligase (human) inhibition; Q00987; cell-based MDM2 ubiquitination luciferase reporter, 2 h; 0 = plate control, 100 = twice control, blank-subtracted; signal enhancement, % at 5 µM; AID 1230; 210,000 tested, 0.11% active;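 active = signal enhancement of 30% or more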;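 also: luminescence tracks abundance of the self-degrading MDM2-luciferase fusion protein; higher signal means inhibition of MDM2 E3 ligase activity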
#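 Timing – 2 h compound exposure at 37 °C · Assay system – mammalian cells stably expressing self-ubiquitinating, self-degrading MDM2 E3–luciferase fusion · Amount – 2000 cells seeded into each well · Measure – % luminescence enhancement versus blank-corrected plate control mean · Measured by – SteadyLite luminescence, 15 min reagent step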
# Active calls of the source: *; nt = no result given.
SMILES,STAT1 act,PERK inh,NF-kB expr up,APP 5'UTR act,AHR activator,MDM2 E3 inh
Oc1csc(Cc2nc(-c3ccccc3F)cs2)n1,144*,2,1.9,18,8,-43
O=C(O)c1c(-c2ccc(Cl)cc2)cn2ccccc12,135*,1,2.1,16,39,-15
Cc1c([N+](=O)[O-])cc(C(=O)Nc2ccc(NC(=O)c3ccco3)cc2)cc1[N+](=O)[O-],nt,nt,nt,nt,2,nt
COc1cc(/C=N/N2C(C)CCCC2C)cc(Br)c1O (stereo not drawn),104,1,1.3,-24,1,-4
CC(C)(C)C(=O)c1sc(Nc2ccccc2)nc1N,150*,0,3.8*,64,4,-4
c1ccc(Oc2ncnc3oc(-c4ccccc4)cc23)cc1,103,2,1.7,-10,5,-5
O=C(c1cc(-c2cccs2)on1)N1CCN(c2ccc(F)cc2)CC1,101,1,3.4*,-1,2,9
Cc1noc(NS(=O)(=O)c2ccc(N3Cc4ccccc4C3=O)cc2)c1C,106,3.1*,1.3,21,-3,-30
Cn1nccc1C(=O)c1ccc(Cl)cc1,99,3.1*,0.98,1,-1,-9
COc1ccc(NC(=O)CC(C)n2ccnc2)cc1 (stereo not drawn),nt,nt,nt,nt,7,nt
c1ccc(-c2cc3c(nn2)CCc2nonc2-3)cc1,104,1,1.2,10,57*,1
O=c1[nH]c(-c2ccco2)nc2sc3c(c12)CCCC3,149*,0,5.8*,154*,4,-14
Clc1ccc(-c2csc(Nc3ccccc3)[n+]2Cc2ccco2)c(Cl)c1,140*,1,0.96,38,nt,-5
COc1ccc(/C(C)=N/Nc2cccc(C(=O)O)c2)cc1OC,107,0,1.1,217*,1,2
Cc1ccc(C(=O)OCC(=O)c2cc(C)n(CC3CCCO3)c2C)cc1 (stereo not drawn),140*,-1,1.1,101,-3,-13
Fc1ccccc1/C=N/Nc1nc(-c2ccccn2)nc2ccccc12,nt,0,nt,nt,22,nt
CCOc1ccc(C2(C)CC(=O)N(C)C2=O)cc1 (stereo not drawn),nt,nt,nt,nt,-2,nt
CCCCCC(=O)Nc1nc(C)c(-c2csc(Nc3ccccc3OCC)n2)s1,100,-1,1.1,-2,67*,-14
Cc1ccc(C=Nc2ccccc2C(N)=O)o1,135*,1,1,76,16,5
CCCc1nnc(N2C(=O)c3cccc4cccc(c34)C2=O)s1,93,-1,0.87,16,73*,-15
CC(=O)Nc1ccc(S(=O)(=O)NCC2CCC(C(=O)NC(C)c3ccc4c(c3)OCCO4)CC2)cc1 (stereo not drawn),98,1,0.86,-2,-2,-7
C=CCn1c(O)c(N=NC(=S)Nc2ccc(OC)cc2)c2ccccc21,91,0,0.98,-25,6,-89
Cc1ccc(NC(=O)c2ccc3ccccc3n2)cc1S(=O)(=O)N(C)C,134*,2,1.4,73,8,-5
COc1cc(/C=N/NC(=O)Cc2cccs2)c([N+](=O)[O-])cc1OC,95,0,1.1,-4,49*,-8
CCOC(=O)c1ncn2c1[C@@H]1CCNC1C(=O)c1cc(OC)ccc1-2 (stereo partly drawn),nt,nt,nt,nt,1,nt
SMILES,STAT1 act,PERK inh,NF-kB expr up,APP 5'UTR act,AHR activator,MDM2 E3 inh
COc1ccccc1NC(=O)COc1ccccc1C(=O)c1cnn(-c2ccccc2)c1,109,-1,1.5,54,15,-6
COc1ccc(-c2[nH]ncc2/C=N\NC(=O)c2ccc(Br)o2)cc1OC,nt,nt,nt,nt,60*,nt
CC(=O)Nc1ccc(-c2cc(N)n(-c3ccccc3)n2)cc1,nt,0,nt,nt,72*,nt
CCC(CC)c1nnc(NC(=O)C2COc3ccccc3O2)s1 (stereo not drawn),137*,1,2,121,4,-16
Nc1c(-c2ccc(Cl)cc2)nnn1-c1ccccc1,132*,0,3,89,-2,-14
CC1Cc2ccccc2N1C(=O)CSc1ncc(-c2ccc(F)cc2)n1C (stereo not drawn),133*,0,0.93,104,16,-18
COc1ccc(C(=O)NCCSC2CCCCC2)cc1,123,0,2.3,24,7,41*
COc1ccccc1N=C1NC(=O)/C(=C/c2ccc(N(C)C)cc2)S1,nt,nt,nt,nt,65*,nt
CCc1cc2cc(C(=O)Nc3ccccc3F)sc2s1,146*,0,2.7,163*,-10,-15
C/C(CC(=O)NC(C)(C)C)=N\NC(N)=S,103,1,1.1,-14,1,-4
N#C/C(=C\c1ccc([N+](=O)[O-])cc1)c1ccccn1,132*,-1,2.6,25,17,-13
CC1CC(NC(=O)c2cnc3n(c2=O)CCS3)CC(C)(C)C1 (stereo not drawn),nt,nt,nt,nt,1,-13
Cc1nc2ccccc2n1/N=C/c1ccc([N+](=O)[O-])s1,96,1,0.63,-24,52*,-16
COc1ccc(CC(=O)Oc2ccc(F)cc2)cc1,nt,nt,nt,nt,1,nt
COc1ccccc1NC(=S)N(Cc1ccco1)Cc1cc2cc(C)cc(C)c2[nH]c1=O,97,0,0.8,-24,72*,-3
COc1cc(C(=O)Nc2cccc(-c3cn4cccnc4n3)c2)cc(OC)c1OC,104,0,0.5,-10,5,-11
Oc1ccc(-c2csc(-c3c[nH]c4ccccc34)n2)c(O)c1,144*,2,4.2*,107,61*,8
COc1ccc(CCC(C)N2CCC(CO)(Cc3ccccc3)CC2)cc1 (stereo not drawn),nt,nt,nt,nt,0,nt
COc1cc(C(O)CO)ccc1OS(=O)(=O)O (stereo not drawn),nt,nt,nt,nt,-1,nt
OCCCNC(=S)NC1CCCC1,95,1,1.1,-5,0,-12
Cc1cc(C)n2nc(Nc3ccccc3)cc2n1,83,1,2,27,36,-11
COc1cccc(/C=C/C(=O)OCC(=O)NCc2ccco2)c1,101,1,0.93,-1,0,9
O=C(NCCc1nnc2ccc(N3CCCC3)nn12)c1ccccc1,nt,nt,nt,nt,0,nt
Oc1ccc(/C=N/NC(=S)Nc2cccnc2)cc1,nt,1,nt,nt,54*,nt
CC1CN(C(=O)COC(=O)[C@@H](NC(=O)c2ccccc2Cl)C(C)C)CC(C)O1 (stereo partly drawn),nt,nt,nt,nt,0,nt
Cn1cc(CNCc2cn(C)nc2-c2ccc(C3CCCCC3)cc2)cn1,103,0,1.1,7,0,6
